Screening results as filed in PubChem BioAssay.
zfTRPN1 agonist: zebrafish TRPN1 (NompC) channel agonism | HEK293 zebrafish TRPN1-YFP, Fluo-8 calcium fluorescence; 100% = response to 87 µM carbachol | AID 1424 | hit rate 0.18% among 220,000 | activation, % at 3 µM;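 active = activation above its plate's cutoff, the mean activation of test wells on that plate plus 3 SD, cut at about 19% in these data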;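 also: 0% = DMSO alone and 100% = 87 µM carbachol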
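Material: zebrafish TRPN1-YFP in HEK293 cells. Doses: one dose of 3 µM, 0.3% DMSO. Incubation: dye 1 h 37 °C plus 30 min RT. Measured by: intracellular calcium fluorescence with Fluo-8.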
OX1R antag-1: blocks the human orexin 1 receptor. CHO/OX1R cells, Fluo-8 calcium fluorescence, orexin A. inhibition, % at 5 µM. hit rate 0.43% among 330,000. AID 434989;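 active = inhibition above its plate's threshold, mean inhibition of all tested compounds on the plate plus 3 SD, cut at about 37% in these data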;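 also: 0% = orexin A challenge wells and 100% = SB-334867-A antagonist wells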
Target sequence (O43613 whole entry, looked up): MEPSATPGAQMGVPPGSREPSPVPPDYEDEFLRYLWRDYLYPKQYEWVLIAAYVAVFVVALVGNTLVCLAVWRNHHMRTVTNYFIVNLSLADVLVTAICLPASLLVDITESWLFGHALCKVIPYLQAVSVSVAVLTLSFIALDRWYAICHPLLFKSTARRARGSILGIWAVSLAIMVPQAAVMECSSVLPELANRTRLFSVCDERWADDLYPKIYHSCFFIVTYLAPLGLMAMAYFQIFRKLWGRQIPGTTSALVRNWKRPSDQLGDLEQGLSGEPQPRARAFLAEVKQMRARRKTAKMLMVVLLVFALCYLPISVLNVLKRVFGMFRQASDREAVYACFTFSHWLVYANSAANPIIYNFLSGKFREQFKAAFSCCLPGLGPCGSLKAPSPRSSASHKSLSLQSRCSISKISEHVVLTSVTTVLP
TRPML3 ag: human mucolipin-3 channel agonism. HEK293 TRPML3-YFP, Fluo-8 calcium fluorescence; 100% = the carbachol control signal. activation, % at 3 µM. hit rate 0.29% among 220,000. AID 1448;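 active = activation above its plate's cutoff, the mean activation of the plate's test wells plus 3 SD, cut at about 12% in these data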;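 also: 0% = DMSO only wells and 100% = carbachol wells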
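Material: TRPML3-YFP stable HEK293 cells | Dosing: One concentration, 3 µM nominal, 0.3% DMSO | Timing: 125 s total fluorescence read per well | Technique: Fluo-8 calcium dye fluorescence, ex 470-495, em 515-575 nm | Measure: Percent activation from peak-to-basal fluorescence ratio, scaled between DMSO and carbachol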
OX1R antag-2: antagonists of human orexin 1 receptor (OX1R); O43613; inhibition, % at 6.6 µM; OX1R-expressing cells, FRET antagonist read-out; hit rate 1.8% among 330,000; in the data active = inhibition mostly above about 38%, no sharp cut-off; inactive = mostly below about 40%;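 also: 0% = agonist challenge alone and 100% = reference antagonist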
GPR7 antagonist: antagonists of human GPR7 (neuropeptides B/W receptor 1); hit rate 1.1% among 290,000; GPR7-expressing cells, fluorescence antagonist assay; inhibition, % at 4.4 µM; P48145; in the data active = inhibition above about 16%, passing the limit was not always enough;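 also: cells stimulated with the agonist NPW; 0% = agonist with vehicle and 100% = vehicle without agonist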
CHO parental Ca: signal in parental CHO cells, OX1R antagonist counter-screen. parental CHO-K1, ATP-induced calcium, Fluo-8 fluorescence. inhibition, % at 5.6 µM. hit rate 0.63% among 330,000;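 active = inhibition above that plate's mean sample inhibition plus 3 SD, cut at about 26% in these data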;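 also: 0% = ATP-challenged DMSO wells and 100% = DMSO wells without ATP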
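Test system: parental CHO cells; detection: calcium-sensitive Fluo-8 fluorescence; evaluation: percent inhibition of calcium signal; also added: ATP as calcium-mobilizing challenge; repeats: one well per compound; control set: ATP-challenged DMSO wells low, unchallenged DMSO wells high; compound: single nominal dose of 5.6 µM per compound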
GPR7 antag cf: human GPR7 antagonism, confirmation assay. inhibition, % at 4.4 µM. AID 1952. shares compounds with GPR7 antagonist. hit rate 52% among 2,400. GPR7-expressing cells, calcium fluorescence antagonist mode; in the data active = inhibition above about 24%;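 also: stimulated with the GPR7 agonist NPW; 0% = agonist plus vehicle and 100% = vehicle alone without agonist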
MCHR1 antag: MCHR1 (human) antagonism in GPR7 counter-screen. shares compounds with GPR7 antagonist. MCHR1-expressing cells, fluorescence antagonist assay. inhibition, % at 4.4 µM. hit rate 62% among 2,400; in the data active = inhibition above about 22%;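 also: 0% = vehicle with agonist and 100% = vehicle without agonist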
Active calls of the source: *; x = no result shown. In the library only some 3.2% were active in any assay of this set; here they are far more common.

SMILES	zfTRPN1 agonist	OX1R antag-1	TRPML3 ag	OX1R antag-2	GPR7 antagonist	CHO parental Ca	GPR7 antag cf	MCHR1 antag
COC(=O)c1ccc(C)c(NC(=O)COC(=O)C2CC3CCCC(C2)C3=O)c1 (stereo unspecified)	x	-13	x	13	x	-3	x	x
Cc1nn(-c2ccccc2)c(N)c1Sc1ccc([N+](=O)[O-])cc1	-2	-11	0	23	23*	-11	33*	55*
Cc1ccc(C(=O)NCCN2CCOCC2)cc1Cl	1	-7	0	6	-12	-13	x	x
O=C(/C=C/c1ccccc1)N1CCN(c2c(Cl)cccc2[N+](=O)[O-])CC1	-1	-16	-1	57	2	-26	x	x
CCOc1ccc(N/C(SCc2cccc([N+](=O)[O-])c2)=C(/C#N)C(N)=O)cc1	0	-3	-1	15	-8	-1	x	x
Cc1c(NC(=O)Nc2cccs2)cccc1[N+](=O)[O-]	5	11	6	13	36*	10	-9	36*
Cc1nn(Cc2ccc(C(=O)Nc3ccccc3F)cc2)c(C)c1Cl	-2	-2	-1	11	32*	-15	10	31*
CCOC(=O)C1CCN(CC(=O)Nc2c(C(=O)OC)[nH]c3ccccc23)CC1	1	x	1	x	-3	x	x	x
CNC(=S)Nc1cccc(S(=O)(=O)NCc2ccco2)c1	x	-1	x	9	x	-1	x	x
O=c1ccc2cc(S(=O)(=O)Nc3ccc(Br)cc3)ccc2o1	x	x	x	x	24*	x	14	22*
O=C(NC(Cc1ccccc1)C(=O)N1CCN(S(=O)(=O)c2ccccc2)CC1)c1ccccc1 (stereo unspecified)	x	-10	x	23	22*	-29	-8	4
COc1cc(CNC2CCCC2)cc(Cl)c1OCc1ccc(F)cc1	1	-5	1	9	26*	-9	25*	22*
Cc1ccc(S(=O)(=O)N(C)c2ccc(N)cc2)cc1	0	-6	0	7	0	-3	x	x
Cc1cccc(NC(=O)CC2C(=O)NCCN2C(=O)Nc2ccc(Cl)cc2)c1 (stereo unspecified)	x	x	x	x	21*	x	33*	47*
COc1ccc(/C=C2/CC/C(=C\c3ccc(OC)c(OC)c3OC)C2=O)c(OC)c1OC	2	-27	0	15	23*	-15	-1	67*
O=C(OCC(=O)N1CCCC1=O)C1CCN(S(=O)(=O)c2c(Cl)cccc2Cl)CC1	x	-11	x	14	2	3	x	x
O=[N+]([O-])c1ccc(N2CCN(Cc3ccccc3)CC2)nc1	2	-22	1	35	22*	8	27*	19
Cc1cc(C(=O)N2CCN(c3ccc([N+](=O)[O-])cc3)CC2)n[nH]1	x	-4	x	31	5	17	x	x
c1ccc(-c2ccc(CN3CCSCC3)cc2)cc1	x	-30	x	22	24*	2	-2	4
CCCC(=O)Nc1ccc2c(c1)Cc1ccccc1-2	x	-13	x	8	25*	2	14	24*
Cc1[nH][nH]c(=O)c1N=Nc1ccc(F)cc1	x	-28	x	16	4	-9	x	x
O=[N+]([O-])c1ccc(S(=O)(=O)Nc2nc(-c3ccccc3)cs2)cc1	x	-8	x	40	-12	6	x	x
O=[N+]([O-])c1ccc(NC(=S)NCCc2ccc(Cl)cc2)cc1	17	64*	11	71*	49*	69*	65*	70*
COC(=O)c1cc(NC(=O)CSC2=NCCS2)cc(C(=O)OC)c1	1	-30	0	4	-13	-15	x	x
Cc1ccccc1CC1(CO)CCCN(C(=O)c2ccccc2Cl)C1 (stereo unspecified)	11	6	2	14	34*	-3	32*	18
SMILES	zfTRPN1 agonist	OX1R antag-1	TRPML3 ag	OX1R antag-2	GPR7 antagonist	CHO parental Ca	GPR7 antag cf	MCHR1 antag
CCCCn1c(N)c(N(CC(C)C)C(=O)c2ccc(COc3ccccc3)o2)c(=O)[nH]c1=O	x	-21	x	23	26*	-12	32*	21
CCCCOc1ccc(-c2nnc(N)s2)cc1	-1	3	1	19	-16	-10	x	x
CN(C)C/C=C/C(O)(c1ccccc1)c1ccccc1	2	11	1	-3	-10	-9	x	x
CS(=O)(=O)N(CC(=O)N1CCc2ccccc2C1)c1ccccc1F	x	-7	x	2	x	-15	x	x
COc1ccc(-c2nnc(SC(C)C(=O)NCc3ccc4c(c3)OCO4)n2Cc2ccco2)cc1 (stereo unspecified)	-2	-24	-1	30	48*	-29	39*	23*
Cc1onc(-c2ccccc2)c1C(=O)OCC(=O)NCc1ccc(F)cc1	-1	-25	0	8	12	-19	x	x
COc1ccc(N(C)S(=O)(=O)c2ccc(Cl)c(C(=O)NCCc3ccc(Cl)cc3)c2)cc1	-2	-2	1	23	45*	-26	48*	50*
CCCOc1ccc(C(=O)NNC(=S)NC(=O)c2ccccc2[N+](=O)[O-])cc1	x	-8	x	7	-1	-2	x	x
CCOc1ccc2nc3ccc4[nH]onc4c3c2c1	1	43	1	44*	28*	-8	48*	46*
Cc1cccc(N2CCN(C(=O)COc3ccc4ccc(=O)oc4c3)CC2)c1C	x	-20	x	15	37*	-20	45*	42*
CCC(C)(C)n1nnnc1C(c1cc(OC)ccc1OC)N1CCN(Cc2ccccc2)CC1 (stereo unspecified)	-2	-46	0	12	27*	-31	31*	43*
CC(C)COCC(CN(Cc1ccccc1)c1ccccc1)N1CCCC1 (stereo unspecified)	-3	-27	-1	10	46*	-23	48*	31*
Cc1onc(-c2ccccc2Cl)c1C(=O)NCC(=O)O	-1	-10	1	8	-2	-7	x	x
O=C(Cn1nc(C(=O)O)c2ccccc2c1=O)Nc1cc(S(=O)(=O)N2CCCCC2)ccc1Cl	x	-10	x	-2	x	-12	x	x
COc1ccccc1NC(=O)CSc1nc2[nH]ncc2c(=O)[nH]1	x	-13	x	8	x	-2	x	x
COc1ccc(CC(=O)NC(=S)Nc2ccc(S(N)(=O)=O)cc2)cc1	9	9	7	2	20	17	x	x
CSC1=NSC2=NC(=O)/C(=C\c3cccs3)C(=N)N12	2	-9	0	21	-2	-6	x	x
